The target of assay [1] is T1, Progesterone receptor (Oryctolagus cuniculus) (UniProt P06186).
T1 sequence (whole entry): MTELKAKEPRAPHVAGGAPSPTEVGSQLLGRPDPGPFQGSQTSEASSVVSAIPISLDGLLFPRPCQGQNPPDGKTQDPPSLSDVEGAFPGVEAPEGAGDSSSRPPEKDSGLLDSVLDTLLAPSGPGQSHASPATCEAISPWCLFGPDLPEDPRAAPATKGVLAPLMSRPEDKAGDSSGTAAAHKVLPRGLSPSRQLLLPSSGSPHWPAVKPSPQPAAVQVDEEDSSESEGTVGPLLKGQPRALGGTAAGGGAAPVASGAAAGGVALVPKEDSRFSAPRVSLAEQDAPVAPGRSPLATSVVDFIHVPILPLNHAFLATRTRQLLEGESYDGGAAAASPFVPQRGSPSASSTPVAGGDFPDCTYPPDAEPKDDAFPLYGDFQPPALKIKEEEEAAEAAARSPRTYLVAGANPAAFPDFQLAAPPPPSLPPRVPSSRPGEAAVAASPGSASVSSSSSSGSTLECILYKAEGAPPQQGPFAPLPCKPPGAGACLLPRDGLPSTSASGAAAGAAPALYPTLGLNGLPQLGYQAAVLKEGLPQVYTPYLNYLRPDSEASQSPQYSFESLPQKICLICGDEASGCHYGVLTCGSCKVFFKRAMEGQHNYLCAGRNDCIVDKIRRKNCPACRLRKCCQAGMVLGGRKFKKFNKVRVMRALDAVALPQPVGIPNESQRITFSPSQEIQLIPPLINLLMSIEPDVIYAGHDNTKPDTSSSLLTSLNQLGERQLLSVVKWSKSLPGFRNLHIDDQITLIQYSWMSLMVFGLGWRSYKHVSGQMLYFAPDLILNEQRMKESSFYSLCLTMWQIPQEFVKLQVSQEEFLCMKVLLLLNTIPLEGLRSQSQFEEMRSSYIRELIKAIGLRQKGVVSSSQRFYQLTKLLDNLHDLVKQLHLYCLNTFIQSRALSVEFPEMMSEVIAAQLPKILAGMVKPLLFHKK
Briefly: Relative binding to progesterone receptor compared to progesterone. Put shortly:
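Competitive binding to progesterone receptor from rabbit uterus using tritiated progesterone as ligand. Competition factor is the multiple of the concentration needed to give displacement equivalent to the standard; a high factor means weak binding.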

Assay [2] addresses T2, Mineralocorticoid receptor (Rattus norvegicus) (UniProt P22199).
T2 sequence (whole entry): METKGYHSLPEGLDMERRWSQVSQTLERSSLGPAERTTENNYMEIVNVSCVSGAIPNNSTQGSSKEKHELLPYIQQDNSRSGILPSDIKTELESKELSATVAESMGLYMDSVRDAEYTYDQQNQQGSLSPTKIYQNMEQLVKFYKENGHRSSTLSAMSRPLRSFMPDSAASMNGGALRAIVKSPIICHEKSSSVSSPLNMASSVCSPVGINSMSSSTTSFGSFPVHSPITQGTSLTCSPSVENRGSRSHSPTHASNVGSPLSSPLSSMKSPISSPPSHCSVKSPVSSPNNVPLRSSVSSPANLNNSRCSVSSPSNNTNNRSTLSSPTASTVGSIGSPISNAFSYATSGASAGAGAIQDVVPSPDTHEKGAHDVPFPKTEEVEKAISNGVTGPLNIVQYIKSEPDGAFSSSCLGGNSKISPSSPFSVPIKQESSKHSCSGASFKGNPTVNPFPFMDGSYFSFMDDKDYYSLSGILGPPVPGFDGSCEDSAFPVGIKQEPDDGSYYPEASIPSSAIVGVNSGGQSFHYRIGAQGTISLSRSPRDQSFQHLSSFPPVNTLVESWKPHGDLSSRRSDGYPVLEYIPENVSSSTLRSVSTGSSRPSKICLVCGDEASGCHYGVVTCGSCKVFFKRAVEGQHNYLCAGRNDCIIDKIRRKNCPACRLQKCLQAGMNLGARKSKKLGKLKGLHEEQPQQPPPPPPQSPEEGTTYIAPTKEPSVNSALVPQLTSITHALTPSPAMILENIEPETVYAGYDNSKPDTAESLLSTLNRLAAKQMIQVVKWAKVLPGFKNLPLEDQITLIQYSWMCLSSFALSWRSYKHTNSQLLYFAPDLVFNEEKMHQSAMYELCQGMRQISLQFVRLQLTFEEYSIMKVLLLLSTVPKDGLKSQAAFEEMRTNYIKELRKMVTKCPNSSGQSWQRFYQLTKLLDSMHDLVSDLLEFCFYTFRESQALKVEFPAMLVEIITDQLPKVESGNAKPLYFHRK
Briefly: Antialdosterone activity in rats administered orally compared to Spironolactone(100).

For assay [3], the species on record is Rattus norvegicus. Briefly: Ovulation inhibitory activity in rats after 30 mg peroral dose.
For assay [4], the species on record is Rattus norvegicus. Briefly: Ovulation inhibitory activity in rats after 100 mg peroral dose.
For assay [5], the target named is T1, Progesterone receptor (Oryctolagus cuniculus). The assay is described as follows: Progestational activity by Clauberg test in rabbits as McPhail index after 100 mg subcutaneous dose. Format: functional. Put shortly: (§1)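 Castrated infantile female New Zealand rabbits (800–1000 g) were primed with estradiol 0.5 μg sc daily for 6 days. They then received compound over 5 days (total 3–100 mg sc or 30–300 mg po).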

Assay [6] has the same target. The assay is described as follows: Progestational activity by Clauberg test in rabbits as McPhail index after 10 mg subcutaneous dose. Format: functional. Put shortly: as §1
For assay [7] the target is unchanged. The assay is described as follows: Progestational activity by Clauberg test in rabbits as McPhail index after 30 mg subcutaneous dose. The assay is classed as functional. Put shortly:
as §1

For assay [8] the target is unchanged. Briefly: Progestational activity by Clauberg test in rabbits as McPhail index after 3 mg subcutaneous dose. The assay is classed as functional. Put shortly: as §1
The species named for assay [9] is Rattus norvegicus. The assay is described as follows: Ovulation inhibitory activity in rats after 40 mg peroral dose.
Assay [10] addresses T3, Androgen receptor (Rattus norvegicus) (UniProt P15207).
T3 sequence (whole entry): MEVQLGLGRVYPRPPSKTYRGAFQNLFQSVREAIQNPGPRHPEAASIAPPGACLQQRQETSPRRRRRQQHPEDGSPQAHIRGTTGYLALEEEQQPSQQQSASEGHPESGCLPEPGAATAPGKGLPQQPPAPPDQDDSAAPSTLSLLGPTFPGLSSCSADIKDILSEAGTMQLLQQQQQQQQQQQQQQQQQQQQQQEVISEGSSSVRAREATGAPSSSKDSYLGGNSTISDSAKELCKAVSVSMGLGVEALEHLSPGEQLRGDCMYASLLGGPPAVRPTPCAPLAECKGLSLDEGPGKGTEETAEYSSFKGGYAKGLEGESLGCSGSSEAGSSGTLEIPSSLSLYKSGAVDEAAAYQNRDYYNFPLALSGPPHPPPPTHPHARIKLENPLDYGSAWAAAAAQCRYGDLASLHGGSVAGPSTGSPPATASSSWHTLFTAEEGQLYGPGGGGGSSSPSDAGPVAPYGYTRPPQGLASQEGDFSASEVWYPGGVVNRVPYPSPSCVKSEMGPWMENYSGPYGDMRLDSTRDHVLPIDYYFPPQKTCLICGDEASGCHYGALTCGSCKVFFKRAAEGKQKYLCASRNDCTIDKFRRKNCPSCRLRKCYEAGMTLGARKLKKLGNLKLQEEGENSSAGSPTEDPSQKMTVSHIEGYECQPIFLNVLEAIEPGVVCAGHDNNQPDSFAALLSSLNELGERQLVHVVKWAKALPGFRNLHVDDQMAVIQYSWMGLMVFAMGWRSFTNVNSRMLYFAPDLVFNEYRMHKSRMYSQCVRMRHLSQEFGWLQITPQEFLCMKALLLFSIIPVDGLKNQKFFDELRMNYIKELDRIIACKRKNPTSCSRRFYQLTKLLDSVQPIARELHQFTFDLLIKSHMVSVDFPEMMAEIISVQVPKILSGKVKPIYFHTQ
Briefly: Antiandrogenic activity as prostate weight after subcutaneous administration compared to Spironolactone. The assay is classed as functional, organism-based. Particulars: Prostate gland. The method, boiled down: (§2)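 Castrated male Wistar SPF rats (~100 g) were dosed once daily for 12 days, sc at 1–16 mg/rat or po at 1–100 mg/rat, each with testosterone propionate 0.1 mg/rat sc; controls got Tp alone. On day 13, fresh seminal vesicle and ventral prostate weights were taken as % of Tp control. Relative potency came from regression/covariance analysis.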

The target of assay [11] is T3, Androgen receptor (Rattus norvegicus). Briefly: Antiandrogenic activity as seminal vesicle weight after subcutaneous administration compared to Spironolactone. Format: functional, organism-based. The method, boiled down:
as §2

Assay [12] deals with T1, Progesterone receptor (Oryctolagus cuniculus). The assay is described as follows: Progestational activity by Clauberg test in rabbits as McPhail index after 100 mg peroral dose. The assay is classed as functional. Put shortly:
as §1

For assay [13] the target is unchanged. Briefly: Progestational activity by Clauberg test in rabbits as McPhail index after 300 mg peroral dose. The assay is classed as functional. Put shortly:
as §1

For assay [14] the target is unchanged. The assay is described as follows: Progestational activity by Clauberg test in rabbits as McPhail index after 30 mg peroral dose. Format: functional. The method, boiled down: as §1
In assay [15] the target is T3, Androgen receptor (Rattus norvegicus). The assay is described as follows: Antiandrogenic activity after peroral administration as relative potency compared to Spironolactone. The assay is classed as functional, organism-based. The method, boiled down: as §2

Where only a bound is given, the exact number is not on record here.

Consider `CC(=O)S[C@@H]1CC2=CC(=O)C=C[C@]2(C)[C@H]2CC[C@@]3(C)[C@@H]([C@@H]4C[C@@H]4[C@@]34CCC(=O)O4)[C@H]12` (stereo in doubt; 14), for which the Ratio in [1] worked out at 76. For the same molecule, the Relative potency in assay [2] came out at 115.

One may read the Inhibition as the drop in the measured response relative to a control, in per cent. Higher therefore signals a strong effect. In the case of `CC(=O)S[C@@H]1CC2=CC(=O)C=C[C@]2(C)[C@H]2CC[C@@]3(C)[C@@H]([C@@H]4C[C@@H]4[C@@]34CCC(=O)O4)[C@H]12` (stereo in doubt) [MESPIRENONE], the figures for the Inhibition in assay [3] and in [4] were 0% and 20%, respectively.

Turning to `CC(=O)S[C@@H]1CC2=CC(=O)CCC2(C)C2CCC3(C)C(C21)[C@H]1C[C@H]1[C@@]31CCC(=O)O1` (stereo partly drawn), the Ratio in assay [1] was 18. For the same molecule, the figures for the McPhail index in [5], in assay [6] and in assay [7] were 3.1, 2.6 and 3.1, respectively. The Relative potency in [2] came to 282.

As for `CC(=O)S[C@@H]1CC2=CC(=O)CCC2(C)C2CCC3(C)C(C21)[C@@H]1C[C@@H]1[C@@]31CCC(=O)O1` (stereo partly drawn), the Ratio in assay [1] was found to be 14. The McPhail index in [8] is 1.6. In [2], the Relative potency was 186.

As to `CC(=O)S[C@@H]1CC2=CC(=O)CC[C@]2(C)[C@H]2CC[C@@]3(C)[C@@H](CC[C@@]34CCC(=O)O4)[C@H]12` [SPIRONOLACTONE], the results for the Inhibition in assay [9] and in [4] were 16% and 20%, respectively.

As to `CC(=O)S[C@@H]1CC2=CC(=O)[C@@H]3C[C@@H]3C2(C)C2CCC3(C)C(C21)[C@H]1C[C@H]1[C@@]31CCC(=O)O1` (stereo partly drawn), the Ratio in [1] stood at 19. Moreover, the McPhail index was determined as 3.1 in [5], 2.4 in assay [6] and 3 in assay [7]. In addition, the results for the Relative potency in assay [10], in assay [11] and in assay [2] were 2.4, 1 and 281, respectively.

Consider `CC(=O)S[C@@H]1CC2=CC(=O)C=C[C@]2(C)[C@H]2CC[C@@]3(C)[C@@H]([C@@H]4C[C@@H]4[C@@]34CCC(=O)O4)[C@H]12` (stereo in doubt), for which the Ratio in assay [1] amounted to 33. In addition, the McPhail index in [12] stood at 1.6; in [13] it was 2.8; in assay [14], 1; in [5], 2.6; in [6], 1.2; in assay [7], 1.7. Besides, the Relative potency was 0.4 in assay [10], 0.2 in [11], less than 0.1 in [15] and 333 in [2].

For the molecule `CC(=O)S[C@@H]1CC2=CC(=O)[C@@H]3C[C@@H]3C2(C)C2CCC3(C)C(C21)[C@@H]1C[C@@H]1[C@@]31CCC(=O)O1` (stereo partly drawn), the Ratio in [1] came to 7.8. The McPhail index in [5] came out at 3.4; in assay [6], 1; in [7], 1.6. In [9], this molecule returned an Inhibition of 100%. In addition, the Relative potency in [2] was 228.

The values are drawn from ChEMBL document CHEMBL1123807, “Aldosterone antagonists. 2. New 7 alpha-(acetylthio)-15,16-methylene spirolactones” (1987).
